Assay outcomes as filed in PubChem BioAssay.
Most compounds without a hit are left out; they make up all but 12% or so of the library.
WT yeast gro inh: growth inhibition of WT strain, primary screen, mitochondrial fusion inhibitor project, WT and mutant strains, chemical genetic. mitochondrial fusion phenotypic screen. inhibition, % at 10 µM. 2.1% of 190,000 active. AID 1362, 2008; in the data active = inhibition above about 58%; tested in S. cerevisiae
L major viab: Leishmania major promastigote growth inhibition, primary screen; Leishmania major promastigotes, resazurin fluorescence viability; inhibition, % at 10 µM; 9% of 200,000 active; in the data active = inhibition above about 50%;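 note: promastigotes grown with compound for 44 hours at 28 °C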
Diaphorase act: compounds boosting diaphorase resazurin reduction – biochemical, uHTS, resorufin fluorescence, counter-screen for diaphorase-coupled primary assays, primary screen; Diaphorase/resazurin coupled assay, 16 min; stronger effect = higher value; 1 = vehicle wells, 0 = NADH-free wells; activation factor at 20 µM; 0.005% of 190,000 active;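 active = diaphorase activity raised at least twofold by the compound at 20 µM; inactive = activation factor below 2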
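Material: purified diaphorase enzyme from Clostridium kluyveri; Also added: 0.114 mM NADH and 0.1 mM resazurin, final amounts; Doses: single compound dose of 20 µM, 1% DMSO final; Times: 16 min enzyme reaction, ambient temperature; Detection: resorufin fluorescence, excitation 544 nm, emission 590 nm; Measure: increased resorufin signal from activators or reducing compounds.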
Diaph inh CS: diaphorase inhibitors and chemical oxidizers, primary screen, counter-screen for diaphorase-coupled primary assays, biochemical, uHTS, resorufin fluorescence | diaphorase resazurin-to-resorufin fluorescence, NADH, 16 min; bacterial (C. kluyveri) enzyme, not human | inhibition, % at 20 µM | 0.69% of 190,000 active | AID 1217, 2008;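 active = primary screen inhibition at 20 µM above a set limit, cut at about 50% in these data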
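controls = No-NADH positive control and DMSO neutral control | system = Clostridium kluyveri diaphorase enzyme | timing = reaction incubation of 16 min at room temperature | signal = resorufin fluorescence 544/590 nm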
Cl transport mod: KCC2 cotransporter modulators, thallium flux, primary screen, cell-based, HEK293 KCC2, FluoZin-2 fluorescence, MLSMR; KCC2 cells, thallium flux FluoZin-2 fluorescence; B-score of Tl+ flux slope (higher = more flux/activation; lower = inhibition) at 10 µM; 2.2% of 190,000 active;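 active = thallium flux slope and its plate-corrected score both differing from the plate sample mean at a set confidence after two filtering rounds, in either direction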;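 note: slope of fluorescence scaled to starting intensity during 10 to 20 s after thallium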
ROMK primary: ROMK potassium channel modulators, primary screen, cell-based, thallium flux, MLSMR library. ATP-sensitive inward rectifier potassium channel 1 (Homo sapiens), P48048. Tet-inducible ROMK, thallium flux fluorescence; actives lie on both sides. B-score at 10 µM. 2% of 130,000 active. AID 1918, 2009;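 active = signal ratio slope over the read window, or its plate-corrected B-score, at least 3 SD from the plate mean, either direction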;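 note: B-score of the F/F0 ratio slope over 7 to 12 s after thallium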
Target sequence (P48048 whole entry, looked up): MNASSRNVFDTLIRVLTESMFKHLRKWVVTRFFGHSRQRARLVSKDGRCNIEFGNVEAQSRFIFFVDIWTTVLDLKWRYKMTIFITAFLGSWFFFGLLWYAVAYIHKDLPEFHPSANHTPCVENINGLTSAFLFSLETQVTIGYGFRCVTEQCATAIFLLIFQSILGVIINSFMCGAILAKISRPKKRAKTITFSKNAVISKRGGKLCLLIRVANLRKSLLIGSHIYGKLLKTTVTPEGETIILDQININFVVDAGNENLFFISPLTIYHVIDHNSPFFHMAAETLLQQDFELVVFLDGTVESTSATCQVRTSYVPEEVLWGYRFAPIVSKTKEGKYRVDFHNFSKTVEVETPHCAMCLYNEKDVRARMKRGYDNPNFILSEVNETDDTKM
Each line names hits and unclear results; the compound was inactive in the other large screens.

CCOC(=O)c1c(NC(NC(=O)CF)C(Cl)(Cl)Cl)sc2c1CCCC2 (stereo unspecified)	WT yeast gro inh 69 (no result: ROMK primary)
CN(C)C(=O)Oc1ccc(OCc2n(C)c3ccccc3[n+]2C)cc1	none
CCCCn1c(=O)c(C=Nc2cccnc2Cl)c(O)n(CCCCl)c1=O	none
Cc1ccccc1C1=NCC(=O)N(CC(=O)NCc2ccco2)c2sc3c(c21)CCCC3	L major viab 93 (no result: ROMK primary)
CCC(CC)NCc1c[nH]c2ccccc12	none
CCOC(=O)c1c(-n2c(C)cc(C=C3C(=O)NC(=S)NC3=O)c2C)sc2c1CCCC2	WT yeast gro inh 78, L major viab 100 (no result: Cl transport mod, ROMK primary)
O=c1c2ccccc2nc(CSc2ncnc3nc[nH]c23)n1-c1ccc(Cl)c(Cl)c1	none (no result: Cl transport mod)
O=C(Cc1ccc(Br)cc1)N1CCN(Cc2ccccc2)CC1	L major viab 87 (no result: Cl transport mod, ROMK primary)
CCOC(=O)c1c(NC(=O)c2c(N)n(CCCOC)c3nc4ccccc4nc23)sc2c1CCCC2	none (no result: ROMK primary)
COc1cc2c(cc1OC)C(C(=O)NC(C)C)C1CCCCN1C2=O (stereo unspecified)	none (no result: WT yeast gro inh, L major viab, Diaphorase act, Diaph inh CS, ROMK primary)
O=[N+]([O-])c1ccc(N2CCNCC2)cc1Sc1ccccn1	none
C=C(CO)CC1CC(O)[C@]2(C)OC3CC4OC5C[C@]6(C)O[C@]7(C)CCC8OC9C[C@]%10(C)OC%11C(C)=CC(=O)OC%11CC%10OC9C[C@@H](C)C8OC7CC6O[C@]5(C)C/C=C\C4OC3CC2O1 (stereo partly specified)	L major viab 56 (no result: ROMK primary)
CN(C(=O)Oc1ccc(C(C)(C)C)cc1)c1ccccc1	none
CN1C(=O)C(=Cc2ccc(SC3CCCCC3)o2)C(=O)N(C)C1=O	none
COc1ccc(N2C(=O)/C(=C/c3cccs3)C(=O)NC2=S)cc1	none (no result: WT yeast gro inh, L major viab, Diaphorase act, Diaph inh CS, ROMK primary)
N=c1c2c(n(Cc3ccc(Cl)cc3Cl)c3c1CCC3)CCCC2	WT yeast gro inh 70, L major viab 100 (no result: ROMK primary)
CCN(CC)c1ccc(CC2C(=O)N(C)C(=O)N(C)C2=O)cc1	none (no result: ROMK primary)
CCN1/C(=C\C=C\C2=[N+](CC)c3ccccc3C2(C)C)C(C)(C)c2ccccc21	L major viab 99 (no result: ROMK primary)
O=C(Cc1ccccc1)N1CCN(Cc2cccc(Br)c2)CC1	none (no result: WT yeast gro inh, L major viab, Diaphorase act, Diaph inh CS, ROMK primary)
Cc1cc(NC(=O)CCl)nn1C	none
CC(C)OC(=O)C1C(=O)NC2(C)CC1c1ccccc1O2 (stereo unspecified)	none
CCOC(=O)c1c(C)[nH]c(C(=O)C(C)N2CCCC2)c1C (stereo unspecified)	none
c1ccc2c(c1)CSc1ccccc1C2C1=NCCN1 (stereo unspecified)	none (no result: ROMK primary)
C=C(COC(C)=O)CC1CC(O)[C@]2(C)OC3CC4OC5C[C@]6(C)O[C@]7(C)CCC8OC9C[C@]%10(C)OC%11C(C)=CC(=O)OC%11CC%10OC9C[C@@H](C)C8OC7CC6O[C@]5(C)C/C=C\C4OC3CC2O1 (stereo partly specified)	none (no result: WT yeast gro inh, L major viab, Diaphorase act, Diaph inh CS, ROMK primary)
CCOP(=O)(Cc1cc(C#N)oc1C)OCC	none
C=CCn1c(O)c(C(C)=NCCN2CCN(C(=S)NC)CC2)c(=O)[nH]c1=O	none (no result: WT yeast gro inh, L major viab, Diaphorase act, Diaph inh CS, ROMK primary)
CCC(C)C1N=C(c2ccccc2)c2cc(Cl)ccc2N(CC(=O)NCc2ccco2)C1=O (stereo unspecified)	none (no result: Cl transport mod, ROMK primary)
CCCCCSc1cc(OC)c(CCNC)cc1OC	L major viab 100, ROMK primary -3.6
Cn1c(O)c(/C=N/c2ncccn2)c(=O)n(C)c1=O	L major viab 78
CCN(CC)c1ccc(C=C2C(=O)N(C)C(=S)N(C)C2=O)o1	L major viab 72
c1ccc2c(CNC3CCCCC3)c[nH]c2c1	Cl transport mod -5.1
C=C(C=O)CC1CC(O)[C@]2(C)OC3CC4OC5C[C@]6(C)O[C@]7(C)CCC8OC9C[C@]%10(C)OC%11C(C)=CC(=O)OC%11CC%10OC9C[C@@H](C)C8OC7CC6O[C@]5(C)CC5OC5C4OC3CC2O1 (stereo partly specified)	WT yeast gro inh 82, L major viab 101 (no result: ROMK primary)
CCCCCCCSc1cc(OC)c(CCNC)cc1OC	WT yeast gro inh 94, L major viab 100
Cc1ccc(/C=C2\C(=O)NC(=S)N(c3ccccc3F)C2=O)s1	L major viab 101 (no result: ROMK primary)
CCOC(=O)c1c(-n2c(C)cc(/C=C3/C(=O)NC(=O)N(CC)C3=O)c2C)sc2c1CCCC2	L major viab 96 (no result: WT yeast gro inh, Diaphorase act, Diaph inh CS, Cl transport mod, ROMK primary)
CCCCCCC(=O)N/N=C/c1c(O)n(C(C)CC)c(=S)[nH]c1=O (stereo unspecified)	none (no result: WT yeast gro inh, L major viab, Diaphorase act, Diaph inh CS, ROMK primary)
O=C(Nc1ccccc1)OC1CN=C(N[N+](=O)[O-])NC1 (stereo unspecified)	none
CCOP(=S)(OCC)SCC(=O)NC(C)(CC)C(=O)O (stereo unspecified)	none
O=C1NC(=O)C(=Cc2ccc(N3CCOCC3)o2)C(=O)N1	none (no result: ROMK primary)
CN(Cc1c[nH]c2ccccc12)C1CCCCC1	L major viab 70
CCN1CCN(Cc2cc(Br)cc(OC)c2O)CC1	none (no result: Cl transport mod)
Cc1ccc(N2C(=O)NC(=O)/C(=C\c3cc(C)n(-c4sc5c(c4C#N)CCCC5)c3C)C2=O)cc1	none (no result: ROMK primary)
CCOC(=O)C1CCN(/C=C2/C(=O)NC(=S)N(c3ccccc3F)C2=O)CC1	L major viab 55
CCOc1ccc(-c2cc(C)[n+](CCO)c(-c3ccc(OCC)cc3)c2)cc1	L major viab 99
Oc1c(Br)cc(Br)cc1CN1CCN(Cc2ccccc2)CC1	L major viab 73 (no result: ROMK primary)
CCN(CC)c1ccc(/C=C/[N+](=O)[O-])cc1	L major viab 69 (no result: ROMK primary)
N#CC1=C(N)Oc2c(c(=O)oc3ccccc23)C1c1ccncc1 (stereo unspecified)	none (no result: ROMK primary)
Cc1ccc(/C=C2\C(=O)NC(=S)N(c3ccc(F)cc3)C2=O)s1	L major viab 100
N#CC1=C(N)Oc2c(c(=O)sc3ccccc23)C1c1cccnc1 (stereo unspecified)	L major viab 81
O=C1NC(=O)N(c2ccc3c(c2)OCO3)C(=O)/C1=C/c1ccc(N2CCCCC2)o1	ROMK primary -3.6 (no result: Cl transport mod)
Cc1nn(Cc2c(Cl)cccc2Cl)c(Cl)c1C(=O)O	none
CN1C(=O)C(=Cc2ccc(N3CCCCC3)o2)C(=O)N(C)C1=S	ROMK primary -4.9 (no result: Cl transport mod)
Oc1cc2c(cc1O)[C@H]1c3ccccc3CN[C@@H]1CC2	Diaph inh CS 65 (no result: L major viab, ROMK primary)
Brc1ccc2c(c1)C(OC1CN3CCC1CC3)c1ccccc1CS2 (stereo unspecified)	WT yeast gro inh 82, L major viab 100 (no result: ROMK primary)
